TRPC4 PAM = positive allosteric modulators of TRPC4, primary screen, cell-based, mouse TRPC4beta, HEK293 mu-opioid, Fluo-4 calcium; Short transient receptor potential channel 4 (Mus musculus), Q9QUQ5; DAMGO EC20, Fluo-4 Ca2+ flux; stronger effect = higher value; B-score at 10 µM; 310,000 compounds, 0.42% hits;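 active = B-score of calcium response area above 5 SD of library B-scores, with initial fluorescence ratio within 5 SD of library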;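 also: B-score of integrated fluorescence ratio over time as area under calcium response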
Target sequence (Q9QUQ5 whole entry, looked up): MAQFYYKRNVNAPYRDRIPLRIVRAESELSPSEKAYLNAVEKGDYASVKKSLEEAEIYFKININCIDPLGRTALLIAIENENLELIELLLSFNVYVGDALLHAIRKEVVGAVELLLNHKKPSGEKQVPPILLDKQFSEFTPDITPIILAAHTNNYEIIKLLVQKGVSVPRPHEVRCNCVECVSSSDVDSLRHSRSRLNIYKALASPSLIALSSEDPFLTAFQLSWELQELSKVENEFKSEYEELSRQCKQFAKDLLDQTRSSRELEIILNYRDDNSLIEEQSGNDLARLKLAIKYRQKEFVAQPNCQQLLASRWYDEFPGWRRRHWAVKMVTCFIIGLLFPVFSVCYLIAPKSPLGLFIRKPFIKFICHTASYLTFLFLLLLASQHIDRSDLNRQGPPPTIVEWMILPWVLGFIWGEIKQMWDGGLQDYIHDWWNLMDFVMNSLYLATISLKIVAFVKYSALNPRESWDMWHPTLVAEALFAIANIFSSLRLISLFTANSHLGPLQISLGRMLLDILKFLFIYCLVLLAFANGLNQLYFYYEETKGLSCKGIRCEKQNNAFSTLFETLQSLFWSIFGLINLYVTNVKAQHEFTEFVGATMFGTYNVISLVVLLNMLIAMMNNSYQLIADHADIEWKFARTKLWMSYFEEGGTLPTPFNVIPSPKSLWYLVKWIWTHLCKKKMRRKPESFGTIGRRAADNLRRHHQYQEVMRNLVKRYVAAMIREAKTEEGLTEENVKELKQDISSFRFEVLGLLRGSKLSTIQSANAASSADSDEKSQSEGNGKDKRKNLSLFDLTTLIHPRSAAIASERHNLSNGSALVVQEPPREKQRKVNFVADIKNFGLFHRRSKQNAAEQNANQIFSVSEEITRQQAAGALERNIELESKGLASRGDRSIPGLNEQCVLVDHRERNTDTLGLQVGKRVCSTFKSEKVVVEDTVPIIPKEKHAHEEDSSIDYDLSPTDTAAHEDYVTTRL
TRPC4 agonist = activators of mouse TRPC4 channel, primary screen, Fluo4 calcium, HEK293 TRPC4beta/mu-opioid cells; Short transient receptor potential channel 4 (Mus musculus), Q9QUQ5; Fluo4 calcium fluorescence; stronger effect = higher value; B-score at 10 µM; 310,000 compounds, 0.49% hits;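 active = B-score above 5 SD of library B-scores, and initial fluorescence ratio not above library mean plus 5 SD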;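 also: positive B-score marks a calcium rise read as TRPC4 activation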
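System – HEK293 cells stably co-expressing mouse TRPC4beta and mu-opioid receptor · Signal – Fluo4 calcium-sensitive dye fluorescence, kinetic, 1 Hz baseline · Benchmarks – buffer (low) and maximal DAMGO (high) · Read-out – B score of integrated fluorescence ratio per well · Incubation – dye loading 45 min room temperature, 110 s kinetic read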
TRPC6 activator = mouse TRPC6 channel activators, primary screen, cell-based, HEK293, membrane potential dye; Short transient receptor potential channel 6 (Mus musculus), Q61143; HEK293-TRPC6 membrane potential dye fluorescence; stronger effect = higher value; B-score at 10 µM; 310,000 compounds, 0.13% hits; AID 2550, 2010;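 active = B-score of the integrated fluorescence ratio above library mean plus 3 SD, and starting fluorescence ratio within library mean plus 5 SD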;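 also: higher score means more depolarization so channel activation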
TRPC4 block = inhibitors of mouse TRPC4 channel, primary screen, Fluo4 calcium, HEK293 TRPC4beta/mu-opioid cells | Short transient receptor potential channel 4 (Mus musculus), Q9QUQ5 | DAMGO-evoked Fluo4 calcium flux; stronger effect = lower value | B-score at 10 µM | 300,000 compounds, 0.39% hits;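 active = B-score over 3 SD under the library average, no early fluorescence shift, positive overall ratio signal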
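material = TRPC4beta/mu-opioid receptor HEK293 cell line | probe or stimulus = sequential submaximal and maximal DAMGO stimulation | compound dosing = one concentration per compound | measured by = Fluo4 Ca2+ flux fluorescence | evaluation = integrated fluorescence ratio relative to baseline, converted to per-well B score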
TRPC6 inhibitor = mouse TRPC6 channel inhibitors, primary screen, cell-based, HEK293, membrane potential dye; AID 2553, 2010; ACh-evoked depolarization; stronger effect = lower value; 310,000 compounds, 1.1% hits; B-score at 10 µM; Short transient receptor potential channel 6 (Mus musculus), Q61143;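 active = B-score under library mean minus 3 SD, initial fluorescence not abnormally high, positive integrated signal ratio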;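 also: B-score derived from integrated fluorescence ratio over the kinetic read; more negative B-score means stronger inhibition of depolarization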
TRPC4 spec 2 = second check of whether TRPC6 inhibitors also affect mouse TRPC4 | AID 2776 | HEK293 TRPC4/MOR, membrane potential dye fluorescence; channel activated by saturating DAMGO dose | shares compounds with TRPC6 inhibitor | inhibition, % at 10 µM | 920 compounds, 42% hits;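 active = compounds whose fluorescence signal differed from control wells by over 3 SD, either direction, in both duplicate plates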
TRPC4 spec = mouse TRPC4 modulation by TRPC6 hits, confirmation, selectivity assay for TRPC6 inhibitor project, cell-based, HEK293 TRPC4/mu-opioid, membrane potential dye; 920 compounds, 61% hits; activity change, negative = inhibition, % at 10 µM; shares compounds with TRPC6 inhibitor; AID 2777, 2010; membrane potential fluorescence;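 active = rise or fall in signal beyond 3 SD of buffer-only wells in both replicate plates, either sign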;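 also: integrated kinetic ratio of fluorescence range over baseline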
HEK293 MPD ctr 2-1 = nonspecific membrane potential effects, parental HEK293, confirmation, counter-screen for TRPC6 inhibitor project, cell-based, second counter screen | shares compounds with TRPC6 inhibitor | parental HEK293 membrane potential dye fluorescence; maximal acetylcholine challenge after compound addition | signal change vs control, % at 10 µM | 920 compounds, 31% hits | AID 2779, 2010;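 active = membrane potential signal moving either way by over 3 SD of the maximum-effect control, in both duplicate plates, meaning non-specific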
HEK293 MPD ctr-1 = membrane potential modulation in parental HEK293, confirmation, counter-screen for TRPC6 inhibitor project, cell-based. AID 2780, 2010. shares compounds with TRPC6 inhibitor. 920 compounds, 60% hits. membrane potential signal change, % at 10 µM. parental HEK293 membrane potential dye fluorescence;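 active = membrane potential signal shifting up or down by more than 3 SD of buffer-only wells, on both duplicate plates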
HEK293 MPD ctr-2 = parental HEK293 membrane potential modulation, confirmation, counter-screen for TRPC6 modulator project, cell-based; shares compounds with TRPC6 inhibitor; membrane potential dye fluorescence; membrane potential signal change, % at 10 µM; 2,400 compounds, 51% hits;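 active = membrane potential signal moves up or down beyond 5 SD from buffer-only wells, on both duplicate plates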
HEK293 MPD ctr 2-2 = parental HEK293 nonspecific activity of TRPC6 modulators, second screen; shares compounds with TRPC6 inhibitor; membrane potential dye fluorescence; after compound, maximal acetylcholine stimulation; inhibition, % at 10 µM; 2,400 compounds, 14% hits;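 active = membrane potential signal drops by more than 5 SD from the mean control signal, in both duplicate plates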;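 also: plate controls were acetylcholine ECmax control wells for no effect and buffer only wells for full effect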
TRPC4/MOR mod = TRPC4 modulation by TRPC6 hit compounds, confirmation, selectivity assay for TRPC6 modulator project, cell-based, HEK293 TRPC4/mu-opioid, membrane potential dye, mouse; shares compounds with TRPC6 inhibitor; AID 488927, 2010; 2,400 compounds, 69% hits; percent change from control (negative = decrease, positive = increase), % at 10 µM; membrane potential fluorescence;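 active = membrane potential signal moved up or down beyond 5 SD of buffer control wells, in both duplicate plates, actives on both sides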;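 also: plate controls were assay buffer wells for no effect and DAMGO maximal-effect wells for full effect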
TRPC4 ctr inh 2 = second selectivity test of TRPC6 modulators against mouse TRPC4; AID 488928; 2,400 compounds, 55% hits; inhibition, % at 10 µM; HEK293 TRPC4/mu-opioid, membrane potential dye fluorescence; stimulated with maximal-effect DAMGO; shares compounds with TRPC6 inhibitor;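 active = drop in membrane potential signal beyond 5 SD of the control wells in both duplicate plates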;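 also: TRPC4 counter screen for TRPC6 hits run under conditions tuned for TRPC6 not TRPC4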
TRPC6 block conf = mouse TRPC6 channel inhibitors, confirmation, HEK293 cells, membrane potential dye, duplicate | shares compounds with TRPC6 inhibitor | 3,300 compounds, 43% hits | inhibition, % at 10 µM | AID 488960, 2010 | ACh-evoked depolarization;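 active = fluorescence ratio falls more than 5 SD below the full-stimulation control mean, in both duplicate runs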;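 also: integrated fluorescence ratio of peak minus minimum over baseline after agonist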
TRPC6 act confirm = mouse TRPC6 channel activators, confirmation, HEK293 cells, membrane potential dye, duplicate | shares compounds with TRPC6 inhibitor | HEK293-TRPC6 membrane potential dye fluorescence, FDSS | activation, % at 10 µM | 2,800 compounds, 11% hits;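 active = ratio signal rise beyond 5 SD above unstimulated control wells' mean, seen in both duplicate runs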;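 also: plate controls were buffer EC0 wells for no effect and acetylcholine ECmax response for full effect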
Active calls of the source: *; i = inactive; · = no result shown. Most compounds without a hit are left out; they make up all but 2.3% or so of the library.

SMILES	TRPC4 PAM	TRPC4 agonist	TRPC6 activator	TRPC4 block	TRPC6 inhibitor	TRPC6 block conf	TRPC6 act confirm	others
CCN(CC)S(=O)(=O)c1ccc(OC)c(NS(=O)(=O)Cc2ccccc2)c1	i	i	i	i	i	·	·
Cc1ccc2nc(SCC(=O)N(CC(C)C)c3c(N)n(Cc4ccccc4)c(=O)[nH]c3=O)[nH]c2c1	i	i	i	i	i	·	·
CNC(=S)N/N=C/c1ccco1	i	i	i	i	i	·	·
CC[N+](C)(CC)CCOC(=O)C(O)(c1ccccc1)C1CCCCC1 (stereo not drawn)	i	i	i	i	-8.9*	83%*	i	TRPC4 spec 2=i;TRPC4 spec=i;HEK293 MPD ctr 2-1=-33%*;HEK293 MPD ctr-1=i
Cc1cc(N2CCN(C)CC2)n2nc(-c3ccc(Cl)cc3)nc2n1	i	i	i	i	-6.9*	66%*	i	HEK293 MPD ctr-2=-310%*;HEK293 MPD ctr 2-2=96%*;TRPC4/MOR mod=-28%*;TRPC4 ctr inh 2=53%*
Cc1cccn2c(=O)c3cc(C(=O)NCCN4CCOCC4)c(=N)n(Cc4ccc(F)cc4)c3nc12	i	i	i	i	-5.6*	i	i	HEK293 MPD ctr-2=i;HEK293 MPD ctr 2-2=94%*;TRPC4/MOR mod=i;TRPC4 ctr inh 2=i
Oc1ccccc1-c1nc(NCc2ccco2)c2ccccc2n1	i	i	i	i	i	·	·
CCOc1ccc(N(CC(=O)NCCc2ccccc2)C(=O)CCC(=O)Nc2cc(C)ccn2)cc1	i	i	i	i	i	·	·
COc1ccccc1NC(=O)Cc1ccc(-c2ccccc2)cc1	i	i	i	i	i	·	·
Oc1ccccc1-c1nc(NCCN2CCOCC2)c2ccccc2n1	i	i	i	i	-8.3*	68%*	i	TRPC4 spec 2=58%*;TRPC4 spec=-19%*;HEK293 MPD ctr 2-1=i;HEK293 MPD ctr-1=-328%*
CCOC(=O)c1cn(CC)c2cc3c(cc2c1=O)OCO3	i	i	i	i	-5.8*	i	i	HEK293 MPD ctr-2=-126%*;HEK293 MPD ctr 2-2=i;TRPC4/MOR mod=-32%*;TRPC4 ctr inh 2=32%*
COc1ccc(-c2noc(CCCC(=O)NCC3CCCO3)n2)cc1 (stereo not drawn)	i	i	i	i	i	·	·
CN(C)CCCNC(=O)N1c2ccccc2C=Cc2ccccc21	i	i	i	i	-5.3*	66%*	i	HEK293 MPD ctr-2=i;HEK293 MPD ctr 2-2=i;TRPC4/MOR mod=i;TRPC4 ctr inh 2=i
COC(=O)N/N=C(\C)c1ccc(-n2ccnc2)cc1	i	i	i	i	i	·	·
O=C(Nc1ccc(Br)cc1Cl)c1ccc2c(=O)n3c(nc2c1)CCC3	i	i	i	i	i	·	·
O=S(=O)(c1ccc(Cl)c(NC(=S)N/N=C/c2ccc(O)cc2)c1)N1CCOCC1	i	i	i	i	-9.1*	i	i	HEK293 MPD ctr-2=i;HEK293 MPD ctr 2-2=i;TRPC4/MOR mod=i;TRPC4 ctr inh 2=i
CN1C(=S)N(c2cccnc2)C(=O)/C1=C\c1ccc(N(C)C)cc1	i	i	13*	i	i	i	106%*	HEK293 MPD ctr-2=356%*;HEK293 MPD ctr 2-2=i;TRPC4/MOR mod=108%*;TRPC4 ctr inh 2=i
COc1cc(C2N(c3ccc(Cl)cc3)C(=O)C3CCCN32)cc(OC)c1OC (stereo not drawn)	i	i	i	i	i	·	·
CCOC(=O)N1CCC(N2CCCC(C(=O)c3ccc4cc(OC)ccc4c3)C2)CC1 (stereo not drawn)	i	i	i	i	i	·	·
CC1CN(S(=O)(=O)c2cccc(C(=O)NCCC3=CCCCC3)c2)CC(C)O1 (stereo not drawn)	i	i	i	i	i	·	·
O=C1CCC(C(=O)OCC(=O)N2N=C3/C(=C/c4ccccc4)CCCC3C2c2ccccc2)N1 (stereo not drawn)	i	i	i	i	i	·	·
Cc1nnc(SCCn2c(N3CCN(Cc4ccccc4)CC3)nc3c2c(=O)[nH]c(=O)n3C)s1	i	i	i	i	-7.8*	i	i	HEK293 MPD ctr-2=-278%*;HEK293 MPD ctr 2-2=i;TRPC4/MOR mod=-44%*;TRPC4 ctr inh 2=i

Compound activity as filed in PubChem BioAssay.
